Results published in ChEMBL document CHEMBL4118027, “Preussilides A-F, Bicyclic Polyketides from the Endophytic Fungus Preussia similis with Antiproliferative Activity” (J Nat Prod, 2017).
Converted amounts (≈) assume the structure as drawn. The source made the active and inactive calls. No cut-off for these calls is given here.

Experiments:
SK-OV-3 = test: Cytotoxicity against human SKOV3 cells assessed as reduction in cell viability after 5 days by MTT assay; assay type: functional, cell-based; settings: SK-OV-3, 120 h
How it was run: (§1)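 MTT viability assay run over 5 days on a panel of eight lines (L929, KB3.1, A431, A549, SKOV-3, PC-3, MCF-7, U2OS). IC50 values were derived.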

Setaria italica = test: Phytotoxicity against Setaria italica assessed as inhibition of seedling germination at 100 ug/disk; assay type: functional, organism-based
Caenorhabditis elegans = test: Nematicidal activity against Caenorhabditis elegans up to 100 ug/ml; assay type: functional, organism-based
A-431 = test: Cytotoxicity against human A431 cells assessed as reduction in cell viability after 5 days by MTT assay; assay type: functional, cell-based; settings: A-431, 120 h; how it was run: as §1
Yamadazyma tenuis = test: Antifungal activity against Candida tenuis MUCL 29892 by serial dilution method; assay type: functional, organism-based
U2OS [1] = test: Cytotoxicity against human U2OS cells assessed as reduction in cell viability after 5 days by MTT assay; assay type: functional, cell-based; settings: 120 h; how it was run: as §1
Escherichia coli = test: Antibacterial activity against Escherichia coli DSM 498 by serial dilution method; assay type: functional, organism-based
L929 [2] = test: Cytotoxicity against mouse L929 cells assessed as reduction in cell viability after 5 days by MTT assay; assay type: functional, cell-based; settings: L929, 120 h; how it was run: as §1
U2OS [3] = test: Cell cycle arrest in human U2OS cells assessed as accumulation at sub-G1 phase at 10 ug/ml after 18 hrs by propidium iodide staining based flow cytometry (reference value: 0.19%); assay type: functional
How it was run: (§2)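 U2OS were seeded at 7 × 10^5/well in six-well plates and exposed to 5 or 10 μg/mL for 18 h after spreading, with untreated and DMSO mock controls. Cells were trypsinized, fixed in 2% PFA/PBS, then in ice-cold methanol 30 min. Staining: anti-tubulin/anti-lamin antibodies plus RNase A and propidium iodide. Flow cytometry assigned G1, S, G2-M and sub-G1 by DNA content.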

KB 3-1 = test: Cytotoxicity against human KB3-1 cells assessed as reduction in cell viability after 5 days by MTT assay; assay type: functional, cell-based; settings: KB 3-1, 120 h; how it was run: as §1
PC-3 = test: Cytotoxicity against human PC3 cells assessed as reduction in cell viability after 5 days by MTT assay; assay type: functional, cell-based; settings: PC-3, 120 h; how it was run: as §1
L929 [4] = test: Induction of nuclear fragmentation in mouse L929 cells at cytotoxic IC50 by DAPI staining based microscopic method; assay type: functional, cell-based
Sclerotinia sclerotiorum = test: Antifungal activity against Sclerotinia sclerotiorum DSM 1946 at 100 ug/disk after 5 days by disk diffusion assay; assay type: functional; settings: DSM 1946, 120 h, read-out: IZ
How it was run: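 Disk diffusion on YMG medium seeded with a mycelial suspension of the non-sporulating test fungus. Paper disks carried […] compound. Nystatin at 20 μg/disk was the positive control. Inhibition zone diameter (mm) was read after 5 days.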

Candida albicans = test: Antifungal activity against Candida albicans DSM 1665 by serial dilution method; assay type: functional, organism-based
[5] = system: Schizosaccharomyces pombe; test: Antifungal activity against Schizosaccharomyces pombe DSM 70572 by serial dilution method; assay type: functional, organism-based
U2OS [6] = test: Cell cycle arrest in human U2OS cells assessed as accumulation at G1 phase at 10 ug/ml after 18 hrs by propidium iodide staining based flow cytometry (reference value: 50.1%); assay type: functional; how it was run: as §2
U2OS [7] = test: Induction of apoptosis in human U2OS cells assessed as tubulin fragmentation up to 10 ug/ml after 18 hrs by flow cytometry; assay type: functional, cell-based; how it was run: as §2
Pseudomonas aeruginosa = test: Antibacterial activity against Pseudomonas aeruginosa PA14 by serial dilution method; assay type: functional, organism-based
Aspergillus fumigatus = test: Antifungal activity against Aspergillus fumigatus DSM 819 by serial dilution method; assay type: functional
U2OS [8] = test: Induction of apoptosis in human U2OS cells assessed as caspase-3/7 cleavage at 5 ug/ml after 18 hrs by caspase-3/7 green reagent based flow cytometry (reference value: 8.04%)
U2OS [9] = test: Cell cycle arrest in human U2OS cells assessed as accumulation at G2/M phase at 5 ug/ml after 18 hrs by propidium iodide staining based flow cytometry (reference value: 24.3%); assay type: functional; how it was run: as §2
U2OS [10] = test: Induction of morphological changes in human U2OS cells at 0.25 to 5 ug/ml after 24 hrs by DAPI staining based immunofluorescence microscopic method
Micrococcus luteus = test: Antibacterial activity against Micrococcus luteus DSM 1790 by serial dilution method; assay type: functional, organism-based
[11] = system: Mycolicibacterium smegmatis; test: Antibacterial activity against Mycobacterium smegmatis ATCC 700084 by serial dilution method; assay type: functional, organism-based
Rhodotorula glutinis = test: Antifungal activity against Rhodotorula glutinis DSM 10134 by serial dilution method; assay type: functional, organism-based
U2OS [12] = test: Ratio of compound effect for induction of multipolar and duplicated spindle formation to compound effect for cytotoxicity for human U2OS cells; assay type: functional
How it was run: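 Spindle arm: U2OS in DMEM (4.5 g/L glucose, 10% FBS) at 37 °C, 7% CO2, on fibronectin-coated coverslips, adhered 16 h. Treated 24 h at 0.25–10 μg/mL (diluted from 1 mg/mL DMSO stock) with a DMSO control, PFA-fixed, and anti-α-tubulin immunostained to score mitotic spindles. Cytotoxicity arm: 5-day MTT. Ratio compares spindle-inducing concentration with cytotoxic concentration.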

U2OS [13] = test: Induction of morphological changes in human U2OS cells assessed as aberrantly sized cells with abnormal small nuclei formation at 0.25 to 5 ug/ml after 24 hrs by DAPI staining based immunofluorescence microscopic method; assay type: functional, cell-based
How it was run: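 U2OS in DMEM (4.5 g/L glucose, 10% FBS), 37 °C, 7% CO2, seeded 3 × 10^4/well on fibronectin-coated coverslips and adhered 16 h. Treated 24 h at 0.25, 0.5, 2.5, 5 or 10 μg/mL (diluted from 1 mg/mL DMSO stock), DMSO control. Fixed in 4% PFA/PBS 20 min; anti-α-tubulin (DM1A), phalloidin-Alexa 488 and DNA stain; immunofluorescence imaging.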

U2OS [14] = test: Induction of apoptosis in human U2OS cells assessed as lamin fragmentation up to 10 ug/ml after 18 hrs by flow cytometry; assay type: functional, cell-based; how it was run: as §2
MCF7 = test: Cytotoxicity against human MCF7 cells assessed as reduction in cell viability after 5 days by MTT assay; assay type: functional, cell-based; settings: MCF7, 120 h; how it was run: as §1
Mucor hiemalis = test: Antifungal activity against Mucor hiemalis DSM 2656 by serial dilution method; assay type: functional, organism-based
U2OS [15] = test: Cell cycle arrest in human U2OS cells assessed as accumulation at G2/M phase at 10 ug/ml after 18 hrs by propidium iodide staining based flow cytometry (reference value: 24.3%); assay type: functional; how it was run: as §2
Staphylococcus aureus = test: Antibacterial activity against Staphylococcus aureus DSM 346 by serial dilution method; assay type: functional, organism-based
Mucor plumbeus = test: Antifungal activity against Mucor plumbeus MUCL 49355 by serial dilution method; assay type: functional
U2OS [16] = test: Cell cycle arrest in human U2OS cells assessed as small cells with reduced nuclear size at 10 ug/ml after 18 hrs by propidium iodide staining based flow cytometry (reference value: 0.19%); assay type: functional; design: scale not given: the % may be the effect or the level left; how it was run: as §2
U2OS [17] = test: Cell cycle arrest in human U2OS cells assessed as accumulation at S phase at 5 ug/ml after 18 hrs by propidium iodide staining based flow cytometry (reference value: 19%); assay type: functional; how it was run: as §2
Bacillus subtilis = test: Antibacterial activity against Bacillus subtilis DSM 10 by serial dilution method; assay type: functional, organism-based

## CC(=O)CC1=C(C)C=C2C[C@@H](C)C(=O)[C@@H](C)[C@@H]2[C@H]1/C=C(C)/C=C(C)/C=C/C(=O)O
SK-OV-3
  IC50: 15.6 µM
Setaria italica
  Activity: inactive
Caenorhabditis elegans
  Activity: inactive
A-431
  IC50: 10.1 µM
Yamadazyma tenuis
  Activity: inactive
U2OS [1]
  IC50: 6.8 µM
Escherichia coli
  Activity: inactive
L929 [2]
  IC50: 9.1 µM
U2OS [3]
  Activity: 21.9%
KB 3-1
  IC50: 2.5 µM
PC-3
  IC50: 18.4 µM
L929 [4]
  Activity: Active
Sclerotinia sclerotiorum
  zone of inhibition at 100 µg/disc: 29 mm
Candida albicans
  Activity: inactive
[5]
  Activity: inactive
U2OS [6]
  Activity: 50.7%
U2OS [7]
  Activity: Active
Pseudomonas aeruginosa
  Activity: inactive
Aspergillus fumigatus
  MIC: 8.3 µg/mL (≈ 20.9 µM)
U2OS [8]
  Activity: 3.45%
U2OS [9]
  Activity: 19.1%
U2OS [10]
  Activity: Active
Micrococcus luteus
  Activity: inactive
[11]
  Activity: inactive
Rhodotorula glutinis
  Activity: inactive
U2OS [12]
  Ratio: 10 - 20
U2OS [13]
  Activity: Active
U2OS [14]
  Activity: Active
MCF7
  IC50: 7.3 µM
Mucor hiemalis
  Activity: inactive
U2OS [15]
  Activity: 10.8%
Staphylococcus aureus
  Activity: inactive
Mucor plumbeus
  MIC: 37.5 µg/mL (≈ 94.6 µM)
U2OS [16]
  Activity: 25.5%
U2OS [17]
  Activity: 17.4%
Bacillus subtilis
  Activity: inactive
